Laboratory results published in ChEMBL document CHEMBL1806360, “Synthesis and biological evaluation of conformationally flexible as well as restricted dimers of monastrol and related dihydropyrimidones” (Eur J Med Chem, 2011).
Values after ≈ are worked out from the molar mass of the structure shown. Active and inactive are the calls of the source. No cut-off for these calls is given here.

How the values were obtained:
MCF7 [1] = test: Cytotoxicity against human MCF7 cells after 48 hrs by MTT assay; type: functional, cell-based; details: MCF7, 48 h
How it was run: (§1)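 MTT assay. Medium with 10% FBS and 2 mM L-glutamine was DMEM for A431 and Colo-205, RPMI for A549, and MEM for MCF-7. Cultures were preincubated 24 h at 37 °C, 5% CO2. 1 × 10⁴ cells (trypan blue count) were exposed to 200, 100, 50, 25 and 10 concentration levels for 48 h at 37 °C. MTT was added for 4 h, formazan dissolved in DMSO, and A570 read. IC50 was curve-fitted from viability versus untreated cells, three experiments.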

COLO 205 = test: Cytotoxicity against human COLO205 cells after 48 hrs by MTT assay; type: functional, cell-based; details: COLO 205, 48 h; how it was run: as §1
HT-29 = test: Cytotoxicity against human HT-29 cells after 48 hrs by MTT assay; type: functional, cell-based; details: HT-29, 48 h
A-431 = test: Cytotoxicity against human A431 cells after 48 hrs by MTT assay; type: functional, cell-based; details: A-431, 48 h; how it was run: as §1
A549 = test: Cytotoxicity against human A549 cells after 48 hrs by MTT assay; type: functional, cell-based; details: A549, 48 h; how it was run: as §1
Nucleic Acid = test: Binding affinity to calf thymus DNA assessed as change in melting temperature at compound to DNA ratio of 1:5 after 18 hrs at pH 7; type: nucleic-acid assay; details: Bos taurus
How it was run: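 Thermal melting of calf thymus DNA in 10 mM sodium phosphate with 1 mM Na2EDTA, pH 7.00. Compound was added from DMSO stock at a fixed 1:5 compound:DNA molar ratio. The mix was incubated 18 h at 37 °C, then A260 was monitored while heating at 1 °C/min over 40–90 °C. ΔTm is relative to DNA alone.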

MCF7 [2] = test: Ratio IC50 for monastrol to compound for human MCF7 cells; type: functional
Staphylococcus aureus = test: Antibacterial activity against Staphylococcus aureus assessed as zone of inhibition at 100 ug/ml by agar plate method; type: functional; details: read-out: IZ
How it was run: (§2)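 Well diffusion on Mueller-Hinton agar. Inoculum from 3–5 colonies was grown in nutrient broth and adjusted to 0.5 McFarland (about 1 × 10⁸ CFU/mL), then swabbed over the plate. Compounds were dissolved in DMSO and added to duplicate 6 mm wells. Plates were incubated 18 h at 37 °C, and inhibition zone diameter was read to the nearest mm. Ciprofloxacin was the positive control and DMSO the negative control.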

[3] = test system: Staphylococcus epidermidis; test: Antibacterial activity against Staphylococcus epidermidis assessed as zone of inhibition at 100 ug/ml by agar plate method; type: functional; details: read-out: IZ; how it was run: as §2
Bacillus subtilis [4] = test: Antibacterial activity against Bacillus subtilis assessed as zone of inhibition at 100 ug/ml by agar plate method; type: functional; details: read-out: IZ; how it was run: as §2
Escherichia coli [5] = test: Antibacterial activity against Escherichia coli assessed as zone of inhibition at 100 ug/ml by agar plate method; type: functional; details: read-out: IZ; how it was run: as §2
Klebsiella pneumoniae [6] = test: Antibacterial activity against Klebsiella pneumoniae assessed as zone of inhibition at 100 ug/ml by agar plate method; type: functional; details: read-out: IZ; how it was run: as §2
Pseudomonas aeruginosa = test: Antibacterial activity against Pseudomonas aeruginosa assessed as zone of inhibition at 100 ug/ml by agar plate method; type: functional; details: read-out: IZ; how it was run: as §2
[7] = test system: Staphylococcus epidermidis; test: Antibacterial activity against Staphylococcus epidermidis assessed as zone of inhibition at 50 ug/ml by agar plate method; type: functional, organism-based; how it was run: as §2
Bacillus subtilis [8] = test: Antibacterial activity against Bacillus subtilis assessed as zone of inhibition at 50 ug/ml by agar plate method; type: functional, organism-based; how it was run: as §2
Escherichia coli [9] = test: Antibacterial activity against Escherichia coli assessed as zone of inhibition at 50 ug/ml by agar plate method; type: functional, organism-based; how it was run: as §2
Klebsiella pneumoniae [10] = test: Antibacterial activity against Klebsiella pneumoniae assessed as zone of inhibition at 50 ug/ml by agar plate method; type: functional, organism-based; how it was run: as §2

ΔTm (Nucleic Acid) [°C]	SMILES	IC50 (MCF7 [1]) [µg/mL]	IC50 (COLO 205) [µg/mL]	IC50 (HT-29) [µg/mL]	IC50 (A-431) [µg/mL]	IC50 (A549) [µg/mL]	Ratio IC50 (MCF7 [2])	zone of inhibition at 100 µg/mL (Staphylococcus aureus) [mm]	zone of inhibition at 100 µg/mL [3] [mm]	zone of inhibition at 100 µg/mL (Bacillus subtilis [4]) [mm]	zone of inhibition at 100 µg/mL (Escherichia coli [5]) [mm]	zone of inhibition at 100 µg/mL (Klebsiella pneumoniae [6]) [mm]	zone of inhibition at 100 µg/mL (Pseudomonas aeruginosa) [mm]	Activity [7]	Activity (Bacillus subtilis [8])	Activity (Escherichia coli [9])	Activity (Klebsiella pneumoniae [10])
4.1	COC(=O)[C@@H]1CCCN1C(=O)C1=C(C)NC(=S)NC1c1ccc(OC/C=C\COc2ccc(C3NC(=S)NC(C)=C3C(=O)N3CCC[C@H]3C(=O)OC)cc2OC)c(OC)c1 (stereo partly drawn)	175 (≈ 203 µM)	> 200	> 200	183 (≈ 212 µM)	> 200	–	–	–	–	–	–	–	–	–	–	–
–	COC(=O)[C@@H]1CCCN1C(=O)C1=C(C)NC(=S)NC1c1cccc(OCCCCOc2cccc(C3NC(=S)NC(C)=C3C(=O)N3CCC[C@H]3C(=O)OC)c2)c1 (stereo partly drawn)	128 (≈ 159 µM)	154 (≈ 191 µM)	> 200	148 (≈ 184 µM)	> 200	–	–	–	–	–	–	–	–	–	–	–
–	COC(=O)[C@@H]1CCCN1C(=O)C1=C(C)NC(=S)NC1c1cccc(OCCCOc2cccc(C3NC(=S)NC(C)=C3C(=O)N3CCC[C@H]3C(=O)OC)c2)c1 (stereo partly drawn)	175 (≈ 221 µM)	> 200	> 200	190 (≈ 240 µM)	175 (≈ 221 µM)	–	–	–	–	–	–	–	–	–	–	–
–	CCOC(=O)C1=C(C)NC(=S)NC1c1ccc(OCCCOc2ccc(C3NC(=S)NC(C)=C3C(=O)OCC)cc2OC)c(OC)c1 (stereo not drawn)	22 (≈ 32.1 µM)	49 (≈ 71.5 µM)	> 200	66 (≈ 96.4 µM)	116 (≈ 169 µM)	2	–	–	–	–	–	–	–	–	–	–
–	CCOC(=O)C1=C(C)NC(=S)NC1c1cccc(OC/C=C\COc2cccc(C3NC(=S)NC(C)=C3C(=O)OCC)c2)c1 (stereo not drawn)	49 (≈ 76.9 µM)	64 (≈ 101 µM)	> 200	190 (≈ 298 µM)	154 (≈ 242 µM)	–	15	12	10	8	8	18	inactive	inactive	inactive	inactive
2.5	COC(=O)[C@@H]1CCCN1C(=O)C1=C(C)NC(=S)NC1c1cccc(OC/C=C/COc2cccc(C3NC(=S)NC(C)=C3C(=O)N3CCC[C@H]3C(=O)OC)c2)c1 (stereo partly drawn)	54 (≈ 67.2 µM)	127 (≈ 158 µM)	> 200	96 (≈ 120 µM)	148 (≈ 184 µM)	–	–	–	–	–	–	–	–	–	–	–
–	COC(=O)[C@@H]1CCCN1C(=O)C1=C(C)NC(=S)NC1c1cccc(OCCCCCOc2cccc(C3NC(=S)NC(C)=C3C(=O)N3CCC[C@H]3C(=O)OC)c2)c1 (stereo partly drawn)	34 (≈ 41.5 µM)	71 (≈ 86.7 µM)	> 200	159 (≈ 194 µM)	184 (≈ 225 µM)	–	–	–	–	–	–	–	–	–	–	–
–	CCOC(=O)C1=C(C)NC(=S)NC1c1cccc(OCCCCCOc2cccc(C3NC(=S)NC(C)=C3C(=O)OCC)c2)c1 (stereo not drawn)	178 (≈ 273 µM)	190 (≈ 291 µM)	> 200	74 (≈ 113 µM)	> 200	–	–	–	–	–	–	–	–	–	–	–
–	CCOC(=O)C1=C(C)NC(=S)NC1c1cccc(OCCCCOc2cccc(C3NC(=S)NC(C)=C3C(=O)OCC)c2)c1 (stereo not drawn)	186 (≈ 291 µM)	> 200	> 200	> 200	> 200	–	–	–	–	–	–	–	–	–	–	–
2.5	CCOC(=O)C1=C(C)NC(=S)NC1c1cccc(OC/C=C/COc2cccc(C3NC(=S)NC(C)=C3C(=O)OCC)c2)c1 (stereo not drawn)	175 (≈ 275 µM)	> 200	> 200	185 (≈ 291 µM)	> 200	–	8	18	12	10	8	15	inactive	inactive	inactive	inactive
2.8	COC(=O)[C@@H]1CCCN1C(=O)C1=C(C)NC(=S)NC1c1ccc(OC/C=C/COc2ccc(C3NC(=S)NC(C)=C3C(=O)N3CCC[C@H]3C(=O)OC)cc2OC)c(OC)c1 (stereo partly drawn)	60 (≈ 69.5 µM)	69 (≈ 80 µM)	> 200	34 (≈ 39.4 µM)	158 (≈ 183 µM)	–	–	–	–	–	–	–	–	–	–	–
3.1	COC(=O)[C@@H]1CCCN1C(=O)C1=C(C)NC(=S)NC1c1cccc(OC/C=C\COc2cccc(C3NC(=S)NC(C)=C3C(=O)N3CCC[C@H]3C(=O)OC)c2)c1 (stereo partly drawn)	156 (≈ 194 µM)	180 (≈ 224 µM)	> 200	183 (≈ 228 µM)	> 200	–	15	17	12	12	3	12	inactive	inactive	inactive	inactive
0.1	CCOC(=O)C1=C(C)NC(=S)NC1c1cccc(OCCCOc2cccc(C3NC(=S)NC(C)=C3C(=O)OCC)c2)c1 (stereo not drawn)	16 (≈ 25.6 µM)	144 (≈ 230 µM)	> 200	76 (≈ 122 µM)	120 (≈ 192 µM)	3	10	15	8	20	5	12	inactive	inactive	inactive	inactive
–	O=C(O)c1cn(C2CC2)c2cc(N3CCNCC3)c(F)cc2c1=O [CIPROFLOXACIN]	–	–	–	–	–	–	25	35	33	35	12	38	inactive	inactive	inactive	inactive
–	COC(=O)[C@@H]1CCCN1C(=O)C1=C(C)NC(=S)NC1c1ccc(OCCCCCOc2ccc(C3NC(=S)NC(C)=C3C(=O)N3CCC[C@H]3C(=O)OC)cc2OC)c(OC)c1 (stereo partly drawn)	55 (≈ 62.6 µM)	142 (≈ 162 µM)	> 200	125 (≈ 142 µM)	150 (≈ 171 µM)	–	–	–	–	–	–	–	–	–	–	–
3.2	CCOC(=O)C1=C(C)NC(=S)NC1c1ccc(OC/C=C/COc2ccc(C3NC(=S)NC(C)=C3C(=O)OCC)cc2OC)c(OC)c1 (stereo not drawn)	35 (≈ 50.2 µM)	90 (≈ 129 µM)	> 200	185 (≈ 265 µM)	165 (≈ 237 µM)	–	–	–	–	–	–	–	–	–	–	–
–	CCOC(=O)C1=C(C)NC(=S)NC1c1ccc(OC/C=C\COc2ccc(C3NC(=S)NC(C)=C3C(=O)OCC)cc2OC)c(OC)c1 (stereo not drawn)	84 (≈ 121 µM)	120 (≈ 172 µM)	> 200	170 (≈ 244 µM)	> 200	–	12	18	13	12	–	15	inactive	inactive	inactive	inactive
–	COC(=O)[C@@H]1CCCN1C(=O)C1=C(C)NC(=S)NC1c1ccc(OCCCOc2ccc(C3NC(=S)NC(C)=C3C(=O)N3CCC[C@H]3C(=O)OC)cc2OC)c(OC)c1 (stereo partly drawn)	140 (≈ 165 µM)	92 (≈ 108 µM)	> 200	165 (≈ 194 µM)	180 (≈ 212 µM)	–	–	–	–	–	–	–	–	–	–	–
–	COC(=O)[C@@H]1CCCN1C(=O)C1=C(C)NC(=S)NC1c1ccc(OCCCCOc2ccc(C3NC(=S)NC(C)=C3C(=O)N3CCC[C@H]3C(=O)OC)cc2OC)c(OC)c1 (stereo partly drawn)	169 (≈ 195 µM)	154 (≈ 178 µM)	> 200	190 (≈ 220 µM)	> 200	–	–	–	–	–	–	–	–	–	–	–
–	CCOC(=O)C1=C(C)NC(=S)NC1c1ccc(OCCCCOc2ccc(C3NC(=S)NC(C)=C3C(=O)OCC)cc2OC)c(OC)c1 (stereo not drawn)	178 (≈ 255 µM)	> 200	> 200	185 (≈ 265 µM)	> 200	–	9	12	15	10	5	13	inactive	inactive	inactive	inactive
